Measurements published in ChEMBL document CHEMBL2401736, “HCV NS5A replication complex inhibitors. Part 5: discovery of potent and pan-genotypic glycinamide cap derivatives” (Bioorg Med Chem Lett, 2013).

Key:
Hepatitis C virus [1] = experiment: Antiviral activity against Hepatitis C virus genotype 3a; assay type: functional, organism-based, Hepacivirus hominis
Hepatitis C virus [2] = experiment: Antiviral activity against Hepatitis C virus genotype 2a NIH; assay type: functional, organism-based, Hepacivirus hominis; details: subtype 2a NIH
[3] = test system: Bovine viral diarrhea virus 1; experiment: Antiviral activity against Bovine viral diarrhea virus by luciferase assay; assay type: functional, organism-based
How it was run: (§1)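 EC50 values are means of at least two experiments, with at most threefold variation between them.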

Hepatitis C virus [4] = experiment: Antiviral activity against Hepatitis C virus genotype 1a by ELISA; assay type: functional, organism-based, Hepacivirus hominis, subtype 1a; how it was run: as §1
Hepatitis C virus [5] = experiment: Antiviral activity against Hepatitis C virus genotype 4a; assay type: functional, organism-based, Hepacivirus hominis
Hepatitis C virus [6] = experiment: Antiviral activity against Hepatitis C virus genotype 1b by FRET assay; assay type: functional, organism-based, Hepacivirus hominis; how it was run: as §1
Hepatitis C virus [7] = experiment: Antiviral activity against Hepatitis C virus genotype 5a; assay type: functional, organism-based, Hepacivirus hominis
Hepatitis C virus [8] = experiment: Antiviral activity against Hepatitis C virus genotype 3a YH; assay type: functional, organism-based, Hepacivirus hominis; details: subtype 3a YH
[9] = Dissociation constant, pKa of the compound in MeOH/H2O at pH 2 to 11; assay type: physicochemical
How it was run: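 pKa found by potentiometric titration over pH 2–11 in varying MeOH/H2O mixtures.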

Hepatitis C virus [10] = experiment: Antiviral activity against Hepatitis C virus genotype 1b harboring NS5A L31V/Y93H double mutant by FRET assay; assay type: functional, organism-based, Hepacivirus hominis
Hepatitis C virus [11] = experiment: Ratio of EC50 for Hepatitis C virus genotype 1b harboring NS5A L31V/Y93H double mutant to EC50 for Hepatitis C virus genotype 1b; assay type: functional, Hepacivirus hominis
[12] = Bovine viral diarrhea virus isolates and strains

Row | Structure (SMILES) | EC50 [3, 12] [nM] | EC50 (Hepatitis C virus [4]; Hepatitis C virus, subtype 1a) [nM] | EC50 (Hepatitis C virus [6]; Hepatitis C virus, genotype 1b) [nM] | further results
1 | O=C(Nc1ccc(/C=C/c2ccc(NC(=O)[C@@H]3CCCN3C(=O)Cc3ccccc3)cc2)cc1)[C@@H]1CCCN1C(=O)Cc1ccccc1 | > 10000 | > 10000 | 0.086 | EC50 (Hepatitis C virus [1]): 0.3 nM; EC50 (Hepatitis C virus [2]): 260 nM; EC50 (Hepatitis C virus [5]): 0.16 nM; EC50 (Hepatitis C virus [7]): < 0.23 nM; EC50 (Hepatitis C virus [8]): > 3000 nM
2 | O=C(C(=O)N1CCC[C@H]1C(=O)Nc1ccc(/C=C/c2ccc(NC(=O)[C@@H]3CCCN3C(=O)C(=O)c3ccccc3)cc2)cc1)c1ccccc1 | > 10000 | 447 | 4.6 | 
3 | C[C@@H](C(=O)N1CCC[C@H]1C(=O)Nc1ccc(/C=C/c2ccc(NC(=O)[C@@H]3CCCN3C(=O)[C@H](C)c3ccccc3)cc2)cc1)c1ccccc1 | 2500 | 772 |  | 
4 | C[C@H](C(=O)N1CCC[C@H]1C(=O)Nc1ccc(/C=C/c2ccc(NC(=O)[C@@H]3CCCN3C(=O)[C@@H](C)c3ccccc3)cc2)cc1)c1ccccc1 | > 10000 | > 10000 |  | 
5 | O=C(Nc1ccc(/C=C/c2ccc(NC(=O)[C@@H]3CCCN3C(=O)[C@H](O)C3CCCCC3)cc2)cc1)[C@@H]1CCCN1C(=O)[C@H](O)C1CCCCC1 | > 10000 | 4650 | < 4.6 | 
6 | O=C(Nc1ccc(/C=C/c2ccc(NC(=O)[C@@H]3CCCN3C(=O)[C@@H](O)C3CCCCC3)cc2)cc1)[C@@H]1CCCN1C(=O)[C@@H](O)C1CCCCC1 | 6740 | 970 | 63 | 
7 | N[C@@H](C(=O)N1CCC[C@H]1C(=O)Nc1ccc(C#Cc2ccc(NC(=O)[C@@H]3CCCN3C(=O)[C@H](N)c3ccccc3)cc2)cc1)c1ccccc1 | 3760 | 910 | < 4.6 | 
8 | N[C@H](C(=O)N1CCC[C@H]1C(=O)Nc1ccc(C#Cc2ccc(NC(=O)[C@@H]3CCCN3C(=O)[C@@H](N)c3ccccc3)cc2)cc1)c1ccccc1 | > 10000 | > 9400 | < 4.6 | 
9 | CN(C)[C@@H](C(=O)N1CCC[C@H]1C(=O)Nc1ccc(C#Cc2ccc(NC(=O)[C@@H]3CCCN3C(=O)[C@@H](c3ccccc3)N(C)C)cc2)cc1)c1ccccc1 | 1900 | < 4.6 | < 4.6 | 
10 | CN(C)[C@H](C(=O)N1CCC[C@H]1C(=O)Nc1ccc(C#Cc2ccc(NC(=O)[C@@H]3CCCN3C(=O)[C@H](c3ccccc3)N(C)C)cc2)cc1)c1ccccc1 | 1200 | 628 | < 4.6 | 
11 | CCN(C)C(C(=O)N1CCC[C@H]1C(=O)Nc1ccc(C#Cc2ccc(NC(=O)[C@@H]3CCCN3C(=O)C(c3ccccc3)N(C)CC)cc2)cc1)c1ccccc1 (some centres not stated) | 2790 | 7.9 | ≤ 0.13 | 
12 | O=C(Nc1ccc(C#Cc2ccc(NC(=O)[C@@H]3CCCN3C(=O)[C@@H](c3ccccc3)N3CCCC3)cc2)cc1)[C@@H]1CCCN1C(=O)[C@@H](c1ccccc1)N1CCCC1 | 1380 | 19 | < 4.6 | pKa [9]: 8.1
13 | O=C(Nc1ccc(C#Cc2ccc(NC(=O)[C@@H]3CCCN3C(=O)C(c3ccccc3)N3CC[C@H](O)C3)cc2)cc1)[C@@H]1CCCN1C(=O)C(c1ccccc1)N1CC[C@H](O)C1 (some centres not stated) | > 10000 | 3 | 0.5 | 
14 | O=C(Nc1ccc(C#Cc2ccc(NC(=O)[C@@H]3CCCN3C(=O)C(c3ccccc3)N3CC[C@@H](O)C3)cc2)cc1)[C@@H]1CCCN1C(=O)C(c1ccccc1)N1CC[C@@H](O)C1 (some centres not stated) | 3280 | 1.4 | 0.094 | 
15 | O=C(Nc1ccc(C#Cc2ccc(NC(=O)[C@@H]3CCCN3C(=O)[C@@H](c3ccccc3)N3CCOCC3)cc2)cc1)[C@@H]1CCCN1C(=O)[C@@H](c1ccccc1)N1CCOCC1 | > 10000 | 125 | < 4.6 | pKa [9]: 4.6
16 | CC(=O)N1CCN(C(C(=O)N2CCC[C@H]2C(=O)Nc2ccc(C#Cc3ccc(NC(=O)[C@@H]4CCCN4C(=O)C(c4ccccc4)N4CCN(C(C)=O)CC4)cc3)cc2)c2ccccc2)CC1 (some centres not stated) | > 10000 | 37 | 0.42 | 
17 | O=C1CN(C(C(=O)N2CCC[C@H]2C(=O)Nc2ccc(C#Cc3ccc(NC(=O)[C@@H]4CCCN4C(=O)C(c4ccccc4)N4CCNC(=O)C4)cc3)cc2)c2ccccc2)CCN1 (some centres not stated) |  | 388 | < 4.6 | pKa [9]: 2.5
18 | CN(C)[C@H](Cc1ccccc1)C(=O)N1CCC[C@H]1C(=O)Nc1ccc(C#Cc2ccc(NC(=O)[C@@H]3CCCN3C(=O)[C@@H](Cc3ccccc3)N(C)C)cc2)cc1 | 1730 | 1290 | < 4.6 | 
19 | CN(C)[C@@H](Cc1ccccc1)C(=O)N1CCC[C@H]1C(=O)Nc1ccc(C#Cc2ccc(NC(=O)[C@@H]3CCCN3C(=O)[C@H](Cc3ccccc3)N(C)C)cc2)cc1 | 1490 | 3240 | 500 | 

Row | Structure (SMILES) | EC50 [3, 12] [nM] | EC50 (Hepatitis C virus [4]; Hepatitis C virus, subtype 1a) [nM] | EC50 (Hepatitis C virus [6]; Hepatitis C virus, genotype 1b) [nM] | further results
20 | CC(C)(C)OC(=O)N[C@@H](C(=O)N1CCC[C@H]1C(=O)Nc1ccc(C#Cc2ccc(NC(=O)[C@@H]3CCCN3C(=O)[C@H](NC(=O)OC(C)(C)C)c3ccccc3)cc2)cc1)c1ccccc1 | > 10000 | 245 | 0.002 | 
21 | CC(C)(C)OC(=O)N[C@H](C(=O)N1CCC[C@H]1C(=O)Nc1ccc(C#Cc2ccc(NC(=O)[C@@H]3CCCN3C(=O)[C@@H](NC(=O)OC(C)(C)C)c3ccccc3)cc2)cc1)c1ccccc1 | > 10000 | > 10000 | < 4.6 | 
22 | CC(C)OC(=O)N[C@@H](C(=O)N1CCC[C@H]1C(=O)Nc1ccc(C#Cc2ccc(NC(=O)[C@@H]3CCCN3C(=O)[C@H](NC(=O)OC(C)C)c3ccccc3)cc2)cc1)c1ccccc1 | > 10000 | 137 | 0.28 | 
23 | CCCOC(=O)N[C@@H](C(=O)N1CCC[C@H]1C(=O)Nc1ccc(C#Cc2ccc(NC(=O)[C@@H]3CCCN3C(=O)[C@H](NC(=O)OCCC)c3ccccc3)cc2)cc1)c1ccccc1 | > 10000 | 88 | 0.16 | 
24 | CCOC(=O)N[C@@H](C(=O)N1CCC[C@H]1C(=O)Nc1ccc(C#Cc2ccc(NC(=O)[C@@H]3CCCN3C(=O)[C@H](NC(=O)OCC)c3ccccc3)cc2)cc1)c1ccccc1 | > 10000 | 114 | 0.018 | 
25 | COC(=O)N[C@@H](C(=O)N1CCC[C@H]1C(=O)Nc1ccc(C#Cc2ccc(NC(=O)[C@@H]3CCCN3C(=O)[C@H](NC(=O)OC)c3ccccc3)cc2)cc1)c1ccccc1 | > 10000 | 26 | 0.013 | EC50 (Hepatitis C virus [10]): 382 nM
26 | CC(C)C(=O)N[C@@H](C(=O)N1CCC[C@H]1C(=O)Nc1ccc(C#Cc2ccc(NC(=O)[C@@H]3CCCN3C(=O)[C@H](NC(=O)C(C)C)c3ccccc3)cc2)cc1)c1ccccc1 | > 10000 | 70 | 0.002 | 
27 | CS(=O)(=O)N[C@@H](C(=O)N1CCC[C@H]1C(=O)Nc1ccc(C#Cc2ccc(NC(=O)[C@@H]3CCCN3C(=O)[C@H](NS(C)(=O)=O)c3ccccc3)cc2)cc1)c1ccccc1 | > 10000 | 71 | < 4.6 | 
28 | C[C@@](O)(C(=O)N1CCC[C@H]1C(=O)Nc1ccc(Br)cc1)c1ccccc1 |  | > 1300 | 380 | 
29 | O=C(Nc1ccc(/C=C/c2ccc(NC(=O)[C@@H]3CCCN3C(=O)c3nccc4ccccc34)cc2)cc1)[C@@H]1CCCN1C(=O)c1nccc2ccccc12 | > 10000 | 390 | 22 | 
30 | COc1cccc2c(C(=O)N3CCC[C@H]3C(=O)Nc3ccc(/C=C/c4ccc(NC(=O)[C@@H]5CCCN5C(=O)c5nc(Cl)cc6c(OC)cccc56)cc4)cc3)nc(Cl)cc12 | > 10000 | 19 | 7.1 | EC50 (Hepatitis C virus [1]): 3.2 nM; EC50 (Hepatitis C virus [2]): 14 nM; EC50 (Hepatitis C virus [5]): > 10000 nM; EC50 (Hepatitis C virus [7]): 3 nM; EC50 (Hepatitis C virus [8]): 74.9 nM
31 | CC(=O)N(C)C(C(=O)N1CCC[C@H]1C(=O)Nc1ccc(C#Cc2ccc(NC(=O)[C@@H]3CCCN3C(=O)C(c3ccccc3)N(C)C(C)=O)cc2)cc1)c1ccccc1 (single isomer, unassigned; diastereomer 1) |  |  |  | EC50 (Hepatitis C virus [4]): 2450 nM; EC50 (Hepatitis C virus [6]): 57 nM
32 | O=C(Nc1ccc(C#Cc2ccc(NC(=O)[C@@H]3CCCN3C(=O)C(c3ccccc3)N3CCC(O)CC3)cc2)cc1)[C@@H]1CCCN1C(=O)C(c1ccccc1)N1CCC(O)CC1 (single isomer, unassigned; diastereomer 2) |  |  |  | EC50 [3]: 2970 nM; EC50 (Hepatitis C virus [4]): 600 nM; EC50 (Hepatitis C virus [6]): 4.6 nM
33 | CN1CCN(C(C(=O)N2CCC[C@H]2C(=O)Nc2ccc(C#Cc3ccc(NC(=O)[C@@H]4CCCN4C(=O)C(c4ccccc4)N4CCN(C)CC4)cc3)cc2)c2ccccc2)CC1 (single isomer, unassigned; diastereomer 2) |  |  |  | EC50 [3]: 1360 nM; EC50 (Hepatitis C virus [4]): 2700 nM; EC50 (Hepatitis C virus [6]): 4.4 nM
34 | CN(C)C(C)(C(=O)N1CCC[C@H]1C(=O)Nc1ccc(C#Cc2ccc(NC(=O)[C@@H]3CCCN3C(=O)C(C)(c3ccccc3)N(C)C)cc2)cc1)c1ccccc1 (single isomer, unassigned; diastereomer 2) | 769 |  | < 4.6 | EC50 (Hepatitis C virus [4]): 1080 nM
35 | CC(=O)N(C)C(C(=O)N1CCC[C@H]1C(=O)Nc1ccc(C#Cc2ccc(NC(=O)[C@@H]3CCCN3C(=O)C(c3ccccc3)N(C)C(C)=O)cc2)cc1)c1ccccc1 (single isomer, unassigned; diastereomer 2) | > 10000 |  |  | EC50 (Hepatitis C virus [4]): > 5000 nM; EC50 (Hepatitis C virus [6]): 632 nM
36 | O=C(Nc1ccc(C#Cc2ccc(NC(=O)[C@@H]3CCCN3C(=O)C(c3ccccc3)N3CCC(O)CC3)cc2)cc1)[C@@H]1CCCN1C(=O)C(c1ccccc1)N1CCC(O)CC1 (stereo in doubt; 5g.1) |  |  |  | EC50 (Hepatitis C virus [10]): 12 nM; pKa [9]: 6.8; EC50 (Hepatitis C virus [1]): 0.037 nM; EC50 (Hepatitis C virus [2]): 0.083 nM; Ratio EC50 (Hepatitis C virus [11]): >90; EC50 [3]: 6980 nM; EC50 (Hepatitis C virus [4]): 0.82 nM; EC50 (Hepatitis C virus [5]): 0.042 nM; EC50 (Hepatitis C virus [6]): < 0.13 nM; EC50 (Hepatitis C virus [7]): 0.017 nM; EC50 (Hepatitis C virus [8]): 5.4 nM
37 | CN(C)C(C)(C(=O)N1CCC[C@H]1C(=O)Nc1ccc(C#Cc2ccc(NC(=O)[C@@H]3CCCN3C(=O)C(C)(c3ccccc3)N(C)C)cc2)cc1)c1ccccc1 (stereo in doubt; 5l.1) |  |  |  | EC50 [3]: 697 nM; EC50 (Hepatitis C virus [4]): 100 nM
